Measurements as given in ChEMBL document CHEMBL4138205, “Oxazole-Containing Diterpenoids from Cell Cultures of Salvia miltiorrhiza and Their Anti-HIV-1 Activities” (J Nat Prod, 2017).
The source made the active and inactive calls. No cut-off for these calls is given here.

Key:
[1] = system: Human immunodeficiency virus 1; test: Antiviral activity against wild-type VSV-G pseudotyped HIV1 infected in HEK293 cells at 10 uM pretreated for 15 mins followed by viral infection measured after 48 hrs by luciferase reporter gene assay relative to control; assay type: functional; details: Human immunodeficiency virus 1, HEK293
How it was run: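 Single-concentration screen: compound at final 10 μM added to HEK 293T cells 15 min before VSV-G/HIV-1 infection; cell lysate luciferase measured 48 h postinfection and infectivity expressed relative to equal-volume DMSO solvent control.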

[2] = system: Human immunodeficiency virus 1; test: Antiviral activity against wild-type VSV-G pseudotyped HIV1 infected in HEK293 cells pretreated for 15 mins followed by viral infection measured after 48 hrs by luciferase reporter gene assay; assay type: functional, organism-based; details: Human immunodeficiency virus 1, HEK293
[3] = system: Human immunodeficiency virus 1; test: Antiviral activity against VSV-G pseudotyped HIV1 infected in human MT2 cells pretreated for 15 mins followed by viral infection measured after 48 hrs by luciferase reporter gene assay; assay type: functional, organism-based; details: Human immunodeficiency virus 1, MT2
[4] = system: Human immunodeficiency virus 1; test: Antiviral activity against HIV1 NL4-3 infected in human MT2 cells measured after 72 hrs post infection by fluorAce beta-galactosidase reporter gene assay; assay type: functional, organism-based; details: Human immunodeficiency virus 1, NL4-3, MT2, 72 h
How it was run: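 MT-2 cells (RPMI 1640, 10% FBS) in 384-well format infected with HIV-1 NL4-3 carrying a β-galactosidase reporter at MOI 0.01; compounds added in DMSO; β-Gal expression read at 72 h postinfection by FluorAce β-Gal reporter assay; n = 2.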

[5] = system: Murine leukemia virus; test: Antiviral activity against wild-type VSV-G pseudotyped MLV infected in HEK293 cells pretreated for 15 mins followed by viral infection measured after 48 hrs by luciferase reporter gene assay; assay type: functional, organism-based
[6] = system: Human immunodeficiency virus 1; test: Antiviral activity against wild-type VSV-G pseudotyped HIV1 infected in HEK293 cells assessed as time of 50% failure at 0.1 uM measured at 48 hrs post infection by luciferase reporter gene assay; assay type: functional
How it was run: (§1)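 Time-of-addition: HEK 293T infected with VSV-G/HIV-1, then compounds added at successive time points after infection (test compound final 0.1 μM; AZT, EFV, RAL final 1 μM); lysate luciferase read at 48 h postinfection; infectivity (%) versus untreated control.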

[7] = system: Human immunodeficiency virus 1; test: Antiviral activity against HIV1 pNL4-3 infected in HEK293 cells assessed as reduction in viral transcription by measuring decrease in luciferase activity after 20 hrs by luciferase reporter gene assay; assay type: functional, organism-based
How it was run: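 HEK 293T transiently transfected with pNL4-3.luc.R−E− for 4 h, then treated with compound (0.001−1 μM range; AZT, EFV, RAL 1 μM) for a further 20 h; luciferase activity then measured as read-out of viral gene expression; n = 2.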

[8] = system: HEK293; test: Effect on renilla luciferase expression in HEK293 cells up to 1 uM after 24 hrs by luciferase reporter gene assay; assay type: ADME, cell-based; details: human, hek293, 24 h
How it was run: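 A plasmid encoding Renilla luciferase (pSV40-Renilla) was transiently transfected into HEK 293T cells for 4 h. Cells were then cultured with the test compound at the indicated concentrations, and Renilla luciferase activity in cell lysates was measured 24 h post-transfection as a control for gene translation; n = 2.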

[9] = system: Human immunodeficiency virus 1; test: Antiviral activity against HIV1 infected in HEK293 cells assessed as inhibition of basal LTR transcription after 48 hrs by dual-luciferase reporter gene assay; assay type: functional, organism-based
How it was run: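 HEK 293T cotransfected 4 h with 100 ng pLTR-Luc and 2 ng pSV40-Renilla (no Tat), then compound added; firefly and Renilla luciferase in lysates measured 48 h post-transfection by dual-luciferase assay; n = 2.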

[10] = target: T1, Protein Tat (Human immunodeficiency virus type 1 group M subtype B (isolate HXB2)(HIV-1)) (UniProt P04608); test: Inhibition of HIV1 Tat-mediated LTR transcriptional activity expressed in HEK293 cells after 48 hrs by dual-luciferase reporter gene assay; assay type: cell-based; details: Human immunodeficiency virus 1
T1 sequence (whole entry): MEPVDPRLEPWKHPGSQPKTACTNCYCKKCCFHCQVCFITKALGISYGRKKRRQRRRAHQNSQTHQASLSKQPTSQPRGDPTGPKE
How it was run: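 HEK 293T cotransfected 4 h with 100 ng pLTR-Luc, 70 ng pcDNA3.1-Tat and 2 ng pSV40-Renilla, then cultured with compound; lysate luciferase activities read 48 h post-transfection by dual-luciferase assay; n = 2.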

[11] = system: Human immunodeficiency virus 1; test: Antiviral activity against wild-type VSV-G pseudotyped HIV1 infected in HEK293 cells assessed as time of 50% failure at 1 uM measured at 48 hrs post infection by luciferase reporter gene assay; assay type: functional; how it was run: as §1
[12] = system: Human immunodeficiency virus 1; test: Antiviral activity against HIV1 pNL4-3 infected in HEK293 cells assessed as reduction in viral transcription by measuring decrease in luciferase activity at 1 uM after 20 hrs by luciferase reporter gene assay; assay type: functional, organism-based
How it was run: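 HEK 293T cells transiently transfected with the pNL4-3.luc.R−E− HIV-1 reporter plasmid (luciferase gene) for 4 h. The test compound was then added at 0.001−1 μM final and incubated for an additional 20 h. Luciferase activity was read 24 h post-transfection as a measure of viral gene expression; n = 2.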

| Compound | inhibition at 10 µM [1] [%] | FT50 [11] [h] | Activity [12] | other results |
| --- | --- | --- | --- | --- |
| Cc1cccc2c1ccc1c3c(c4ocnc4c12)[C@@H](C)CO3 | 76.7 |  |  | IC50 [2]: 30 nM; IC50 [3]: 30 nM; IC50 [4]: 5400 nM; IC50 [5]: 150 nM; FT50 [6]: <=20 hr; Activity [7]: Dose-dependent effect; Activity [8]: Non-Toxic; inhibition [9]: Dose-dependent effect; inhibition [10]: Dose-dependent effect |
| Cc1nc2c3c(c4ccc5c(c4c2o1)CCCC5(C)C)OC[C@@H]3C | 11.2 |  |  |  |
| O=C1Nc2ccc(Cl)cc2[C@@](C#CC2CC2)(C(F)(F)F)O1 [EFAVIRENZ] | 100 | 10.1 | inactive | IC50 [5]: > 10000 nM |
| Cc1nnc(C(=O)NC(C)(C)c2nc(C(=O)NCc3ccc(F)cc3)c(O)c(=O)n2C)o1 [RALTEGRAVIR] |  | 12 | inactive |  |
| Cc1cccc2c1ccc1c3c(c4oc(Cc5ccccc5)nc4c12)[C@@H](C)CO3 | 62.1 |  |  | IC50 [2]: 1200 nM |
| Cc1cn([C@H]2C[C@H](N=[N+]=[N-])[C@@H](CO)O2)c(=O)[nH]c1=O [ZIDOVUDINE] |  | 7.7 | inactive |  |
| C[C@H]1COc2c1c1ocnc1c1c3c(ccc21)C(C)(C)CCC3 | 18.7 |  |  |  |
| Cc1nc2c(o1)c1c(c3ccc4c(C)cccc4c32)OC[C@@H]1C | 2.82 |  |  |  |
| Cc1nc2c(o1)c1c(C)coc1c1ccc3c(C)cccc3c12 | 17.4 |  |  |  |
| Cc1nc2c(o1)c1c(c3ccc4c(c32)CCCC4(C)C)OC[C@@H]1C | 18.3 |  |  |  |
